# Only some compounds are listed: those with a hit (about 3.8% of all), similar ones and a draw of the others.
# KCNK3 inh = human KCNK3 channel inhibition, primary screen; O14649; CHO-KCNK3 thallium flux, FluxOR fluorescence; stronger effect = lower value; B-score at 10 µM; 340,000 tested, 0.84% active; AID 602410;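 active = B-score under library mean minus 4 SD, starting fluorescence ratio at most library mean plus 5 SD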;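 also: more negative B-score means stronger inhibition of thallium flux through KCNK3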
# KCNQ1 act = human KCNQ1 channel potentiation or activation. P51787. CHO-K1 KCNQ1, thallium flux FluxOR fluorescence; stronger effect = higher value. B-score at 10 µM. 310,000 tested, 0.35% active. AID 2648;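 active = fluorescence ratio B-score, a plate-corrected score, at least three library SD, with initial intensity B-score within 5 SD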
#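 Doses: Single concentration per compound, DMSO matched to controls | Test system: KCNQ1-transfected CHO-K1 cells | Timing: 90 min dye loading and 20 min compound exposure, both at room temperature | Measured by: Kinetic FluxOR thallium fluorescence, 10-s 1-Hz baseline, 110-s post-stimulus read | Medium: Assay buffer with matched DMSO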
# KCNK9 inh = inhibitors of human KCNK9 two-pore domain potassium channel. Q9NPC2. HEK293 KCNK9, FluxOR thallium flux fluorescence; stronger effect = lower value. 310,000 tested, 1.2% active. B-score at 10 µM;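 active = ratio B-score over 3 SD below the library mean, with starting fluorescence within 5 SD of its mean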;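 also: negative B-score means less thallium flux so channel inhibition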
# Kir21 block = blocks the mouse Kir2.1 inward-rectifier potassium channel; P35561; AID 1672; HEK293-Kir2.1, FluxOR thallium flux fluorescence; stronger effect = lower value; B-score at 10 µM; 310,000 tested, 0.85% active;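 active = fluorescence ratio B-score at or below minus 3 SD of library scores, with starting-brightness B-score within 2 SD, cut at about -4.2 in these data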;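 also: channel flux triggered by added potassium and thallium sulfate stimulus; B-score of peak minus minimum fluorescence over baseline after thallium stimulus; more negative B-score means stronger Kir2.1 block with less thallium influx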
# KCNQ1 inh = human KCNQ1 channel inhibition; B-score at 10 µM; CHO-K1 KCNQ1, FluxOR thallium flux fluorescence; stronger effect = higher value; P51787; 310,000 tested, 1.3% active;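 active = compounds whose thallium flux B-score, printed positive for inhibition, exceeds three library SD while starting fluorescence stays within three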;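 also: channel opened by potassium depolarization with thallium stimulus after 20 min compound exposure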
# hERG protect = compounds protecting human hERG from proarrhythmic drug block. Q12809. CHO-hERG, FluxOR thallium flux, dofetilide IC70 present. activation (rescue from dofetilide block), less the hit threshold, % at 10 µM. 310,000 tested, 0.51% active;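 active = activation above the mean of controls blocked by dofetilide plus 5 SD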;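 also: thallium influx through hERG after potassium depolarization seen as dye fluorescence rise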
# KCNK3 inh conf = human KCNK3 channel inhibition, confirmation assay; shares compounds with KCNK3 inh; CHO-KCNK3 thallium flux, FluxOR fluorescence; 0% buffer, 100% carvedilol maximal block; ratio percent of control, % at 10 µM; 2,400 tested, 99% active;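 active = ratio percent of control, averaged over triplicates, above buffer control mean plus 5 SD, cut at about 64% in these data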;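 also: ratio is the fluorescence rise from min to max over baseline after thallium stimulus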
# KCNK3 uninduced = activity in cells without induced KCNK3 expression; non-induced KCNK3 parental cells, FluxOR thallium flux; stronger effect = lower value; 2,400 tested, 40% active; AID 651747; shares compounds with KCNK3 inh; thallium flux ratio (lower = more inhibition) at 10 µM;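 active = thallium flux ratio, averaged over three wells, more than 5 SD below the buffer control mean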;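 also: host cells are CHO cells without KCNK3 induction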
# A number is an active result; . = inactive; / = no result shown.
SMILES,KCNK3 inh,KCNQ1 act,KCNK9 inh,Kir21 block,KCNQ1 inh,hERG protect,KCNK3 inh conf,KCNK3 uninduced
Cc1sc2ncnc(N3CCN(Cc4ccccc4)CC3)c2c1-c1ccccc1,-9.62,57,.,.,.,.,111.7,0.158
CC(=O)Oc1c(S(=O)(=O)c2ccccc2)c(C)nn1C(C)(C)C,.,.,.,.,.,.,/,/
CC(C)(C)c1ccc(C(=O)NCCC(=O)N2CCN(c3ncccn3)CC2)cc1,-12,.,.,.,.,.,86,.
Cc1nn(CC(=O)N2CCN(C)CC2)c(=O)c2ccccc12,.,.,.,.,.,.,/,/
C=CC[C@@H](CC(=O)N[C@@H](CO)Cc1ccccc1)C(=O)N[C@H](C)COC(=O)[C@@H](CC=C)Cc1ccc(F)cc1,.,/,/,/,/,/,/,/
Cc1sc2nc(SCc3nc(-c4cccs4)no3)n(-c3ccccc3)c(=O)c2c1C,-12.5,.,-7.66,.,.,.,108.7,.
CSc1ccc(C2Nc3cccc4cccc(c34)N2)cc1,-8.8,.,.,.,6,.,112,.
Cc1cccc(NC(=S)NCC(c2ccccc2)N(C)C)c1 (stereo not given),.,.,.,.,.,.,/,/
O=C1CC(NC(=O)C(F)(F)F)c2cc3c(cc21)OCO3 (stereo not given),.,.,.,.,.,.,/,/
COc1ccc(-c2cc(-c3nnc(COC(=O)C4CC4)o3)c3ccccc3n2)cc1OC,.,.,.,.,.,.,/,/
Cc1ccc(S(=O)(=O)N(C)C)cc1NC(=O)COC(=O)c1c(-c2ccccc2)noc1C,-9,.,.,.,.,.,91,.
Cc1ccc(NC(=O)C(=O)NCc2ccc(/C=N/NC(=O)c3c(C)nc4ccccn34)o2)cc1,.,.,.,.,.,.,/,/
CCCSc1nnc2c(n1)OC(c1cccn1C)N(C(C)=O)c1ccccc1-2 (stereo not given),-13,.,.,.,.,.,122,.
Cc1cccc(NC(=S)N(Cc2ccco2)C(C)c2cccs2)c1 (stereo not given),-9.7,.,.,.,.,.,94,.
COc1ccc(C(=O)CC(=O)C(=O)Nc2cc(Cl)c(OC)cc2OC)cc1,.,.,.,.,.,.,/,/
O=C(CCNc1ccc(Cl)cc1)c1cccs1,.,.,.,.,.,.,/,/
Cc1oc(-c2cccc3ccccc23)nc1CN1CCN(c2ncnc3ccccc23)CC1,-9.67,.,.,.,.,.,112.3,.
Cc1ccc(S(=O)(=O)Nc2ccccc2C(N)=O)cc1,.,.,.,.,.,.,/,/
COc1ccc(NC(=S)NCc2ccccc2Cl)c(OC)c1,.,.,.,.,.,.,/,/
Cc1noc(C)c1COc1cccc(C(=O)Oc2ccc3c(c2)OCO3)c1,-8.84,.,.,.,.,.,96.0,.
O=C(NNC(=O)c1cc(-c2ccccc2)nc2ccccc12)Nc1cccc(Cl)c1,-9.9,.,.,.,13,.,115,.
COC(=O)c1ccc2c(=O)sc(N3CCC(C(N)=O)CC3)nc2c1,.,.,.,.,.,.,/,/
COc1cc(CN(C)CC2CCCN(CCc3ccc(F)cc3)C2)c(Cl)cc1O (stereo not given),-9.6,.,.,.,.,.,80,.
Cc1ccccc1-c1nnn(Cc2ccc(F)cc2Cl)n1,-9,.,.,.,.,.,101,.
Cn1c(SCc2cccc([N+](=O)[O-])c2)nc2ccccc2c1=O,.,/,/,/,/,/,/,/
SMILES,KCNK3 inh,KCNQ1 act,KCNK9 inh,Kir21 block,KCNQ1 inh,hERG protect,KCNK3 inh conf,KCNK3 uninduced
CC(c1cccs1)N(Cc1ccco1)C(=S)Nc1ccccc1Cl (stereo not given),-9,.,.,.,.,.,107,.
Cc1cc(C)n(CC(O)COc2ccc(Cl)cc2Cl)n1 (stereo not given),.,.,.,.,.,.,/,/
O=C(/C=C\c1ccc2c(c1)OCO2)Nc1c2c(nn1-c1ccc(Cl)cc1)CSC2,-8.9,.,-7,.,.,.,65,.
CCN(CC(=O)Nc1c(C(=O)OC)[nH]c2ccc(Cl)cc12)c1ccc2c(c1)OCO2,-9.2,.,-7.2,.,.,.,105,0.15
CC(NCC(=O)NC(=O)NCCC1=CCCCC1)c1ccc(S(N)(=O)=O)cc1 (stereo not given),.,/,/,/,/,/,/,/
CC(C)NC(=O)CN1CCN(C(=O)c2ccc3oc(CCCc4ccccc4)nc3c2)CC1,.,.,.,.,.,.,/,/
CCCNC(=O)Cn1cnc([N+](=O)[O-])n1,.,.,.,.,.,.,/,/
COC(=O)COc1ccc(Cl)cc1C1Nc2ccccc2C(=O)N1c1ccc(OC)cc1 (stereo not given),.,.,-7.98,.,.,.,122.0,0.158
CCN(C(=O)COC(=O)CSc1cc(C)c2ccccc2n1)c1ccccc1,-9.6,.,.,.,.,.,97.3,.
CN(Cc1ccccc1)S(=O)(=O)c1ccc(Cl)c(C(=O)NCCCN2CCOCC2)c1,.,.,.,.,.,.,/,/
Clc1ccc(C2Nc3cccc4cccc(c34)N2)cc1,.,.,.,.,.,.,/,/
COc1ccc(Cl)cc1NC(=S)Nc1cccc(C)c1,-9.4,.,.,.,.,.,105,.
c1ccc(-c2nc(-c3ccco3)n3ccccc23)cc1,-9.75,.,.,.,.,.,116.0,0.148
CC(=Nc1ccc(Br)cc1)c1sc2ccccc2c1O,-10.9,.,.,.,.,.,131.0,.
COCc1c(C(=O)N2CCc3ccccc32)oc2ccccc12,-11,.,.,.,.,.,86,.
CCC(=O)N1CCN(c2nc(CC)nc3sc4c(c23)CCCC4)CC1,.,.,.,.,.,.,/,/
C=C(c1cn(C(C)=O)c2ccccc12)c1cn(C(C)=O)c2ccccc12,-11.8,/,/,/,/,/,61.7,0.151
COc1ccccc1OCCOc1ccc(/C=C2/C(=N)N3OC(C)=CC3=NC2=O)cc1OC,.,.,.,.,.,.,/,/
CC1(C)Cc2c(sc3c2c(=O)n(-c2cccc(Cl)c2)c(=O)n3CC(N)=O)CO1,.,.,.,.,.,.,/,/
CN(CCOc1ccccc1)CC(=O)Nc1cccc(Br)c1,-9.2,.,.,.,.,.,94,.
O=C(NCCC(c1ccccc1)c1ccccc1)c1ccc(Br)o1,-9.7,.,.,.,.,.,114.0,.
O=C(CSc1ccccc1Cl)N1CCC(c2nc3ccccc3s2)CC1,-9.8,.,.,.,.,.,107,.
COc1ccc(C(C)(C)NC(=O)C2CCC(=O)N(C3CC3)C2)cc1OC (stereo not given),.,.,.,.,.,.,/,/
COc1ccc(CCNC(=O)c2ccc3c(c2)S(=O)(=O)N=C2CCCCCN23)cc1,.,.,.,.,.,.,/,/
Cc1cccc(Sc2c(C=O)c3ccccc3n2C)c1,-10,.,.,.,.,.,110,0.14

# Source: PubChem BioAssay (Johns Hopkins Ion Channel Center)
